In brackets after ≈: the same amount, converted by molar mass. Values belong to the compound of their own block, whether it stands above or below them. Activity calls are given as the source filed them. The calls are words filed in the database; no cut-off is given here.
Columns and labels:
[1] = target: Metabotropic glutamate receptor 4 (Homo sapiens, UniProt Q14833); experiment: Positive allosteric modulation of recombinant human mGlu4 receptor expressed in HEK293 cells co-expressing Gi/Gq assessed as increase in glutamate-induced calcium flux preincubated for 10 mins followed by glutamate addition measured for 3 mins by Fluo4-AM dye based fluorescence assay; format: functional, cell-based
Sequence of Metabotropic glutamate receptor 4 (Q14833 whole entry): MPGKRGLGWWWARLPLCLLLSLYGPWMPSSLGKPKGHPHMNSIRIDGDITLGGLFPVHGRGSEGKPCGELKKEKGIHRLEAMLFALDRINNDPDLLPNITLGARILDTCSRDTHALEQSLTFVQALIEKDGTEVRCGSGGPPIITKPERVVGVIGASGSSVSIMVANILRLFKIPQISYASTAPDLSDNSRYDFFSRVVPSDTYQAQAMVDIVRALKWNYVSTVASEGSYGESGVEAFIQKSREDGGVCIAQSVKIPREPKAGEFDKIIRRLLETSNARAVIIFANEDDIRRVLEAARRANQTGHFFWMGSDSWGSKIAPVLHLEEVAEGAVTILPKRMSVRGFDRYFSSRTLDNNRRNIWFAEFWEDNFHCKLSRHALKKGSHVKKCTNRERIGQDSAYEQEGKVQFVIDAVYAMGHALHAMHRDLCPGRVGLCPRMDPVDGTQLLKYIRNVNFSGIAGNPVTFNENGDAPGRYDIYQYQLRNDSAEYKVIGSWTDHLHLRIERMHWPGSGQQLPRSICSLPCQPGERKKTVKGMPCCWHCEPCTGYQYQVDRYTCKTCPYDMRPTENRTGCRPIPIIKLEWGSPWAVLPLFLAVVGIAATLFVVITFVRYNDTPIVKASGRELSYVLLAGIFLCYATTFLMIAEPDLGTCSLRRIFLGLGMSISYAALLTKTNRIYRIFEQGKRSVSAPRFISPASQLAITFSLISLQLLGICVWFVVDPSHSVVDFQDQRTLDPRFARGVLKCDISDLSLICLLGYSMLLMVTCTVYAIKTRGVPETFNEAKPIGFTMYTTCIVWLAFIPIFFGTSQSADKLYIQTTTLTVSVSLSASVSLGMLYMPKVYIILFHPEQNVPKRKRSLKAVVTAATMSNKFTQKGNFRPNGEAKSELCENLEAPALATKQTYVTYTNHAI

[2] = Drug uptake in Sprague-Dawley rat brain at 10 mg/kg, po after 90 mins post dose administered as single dose by LC-MS/MS analysis; format: ADME, organism-based; conditions: read-out: Drug uptake
Procedure, shortened: (§1)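 Rats given a single oral dose of 10 mg/kg. Brain concentrations were measured at 30, 60 and 90 min postdose, and brain AUC0–inf was determined. Values are the mean of three rats. Lower limit of quantification was 1 ng/mL.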

[3] = Drug uptake in Sprague-Dawley rat brain at 10 mg/kg, po after 30 mins post dose administered as single dose by LC-MS/MS analysis; format: ADME, organism-based; conditions: read-out: Drug uptake
Procedure, shortened: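 Rats given a single oral dose of 10 mg/kg. The first plasma sample was taken at 15 min, and sampling continued to 24 h postdose. Brain was sampled at 30 min. Values are the mean (±SEM) of 3 rats.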

[4] = Drug uptake in Sprague-Dawley rat brain at 10 mg/kg, po after 60 mins post dose administered as single dose by LC-MS/MS analysis; format: ADME, organism-based; conditions: read-out: Drug uptake; procedure, shortened: as §1
[5] = Thermodynamic solubility of the compound in water; format: physicochemical; conditions: read-out: Therm_solubility
Procedure, shortened: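 Thermodynamic solubility measured in milli-Q water.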

[6] = target: Metabotropic glutamate receptor 1 (Homo sapiens) (UniProt Q13255); experiment: Negative allosteric modulation of human mGlu1 receptor expressed in HEK293 cells co-expressing Gi/Gq assessed as reduction in EC20/EC80 glutamate-induced intracellular calcium level preincubated for 10 mins followed by glutamate addition measured for 3 mins by Fluo4-AM dye based fluorescence assay; format: functional, cell-based
Sequence of Metabotropic glutamate receptor 1 (Homo sapiens) (Q13255 19-1194 limits assumed): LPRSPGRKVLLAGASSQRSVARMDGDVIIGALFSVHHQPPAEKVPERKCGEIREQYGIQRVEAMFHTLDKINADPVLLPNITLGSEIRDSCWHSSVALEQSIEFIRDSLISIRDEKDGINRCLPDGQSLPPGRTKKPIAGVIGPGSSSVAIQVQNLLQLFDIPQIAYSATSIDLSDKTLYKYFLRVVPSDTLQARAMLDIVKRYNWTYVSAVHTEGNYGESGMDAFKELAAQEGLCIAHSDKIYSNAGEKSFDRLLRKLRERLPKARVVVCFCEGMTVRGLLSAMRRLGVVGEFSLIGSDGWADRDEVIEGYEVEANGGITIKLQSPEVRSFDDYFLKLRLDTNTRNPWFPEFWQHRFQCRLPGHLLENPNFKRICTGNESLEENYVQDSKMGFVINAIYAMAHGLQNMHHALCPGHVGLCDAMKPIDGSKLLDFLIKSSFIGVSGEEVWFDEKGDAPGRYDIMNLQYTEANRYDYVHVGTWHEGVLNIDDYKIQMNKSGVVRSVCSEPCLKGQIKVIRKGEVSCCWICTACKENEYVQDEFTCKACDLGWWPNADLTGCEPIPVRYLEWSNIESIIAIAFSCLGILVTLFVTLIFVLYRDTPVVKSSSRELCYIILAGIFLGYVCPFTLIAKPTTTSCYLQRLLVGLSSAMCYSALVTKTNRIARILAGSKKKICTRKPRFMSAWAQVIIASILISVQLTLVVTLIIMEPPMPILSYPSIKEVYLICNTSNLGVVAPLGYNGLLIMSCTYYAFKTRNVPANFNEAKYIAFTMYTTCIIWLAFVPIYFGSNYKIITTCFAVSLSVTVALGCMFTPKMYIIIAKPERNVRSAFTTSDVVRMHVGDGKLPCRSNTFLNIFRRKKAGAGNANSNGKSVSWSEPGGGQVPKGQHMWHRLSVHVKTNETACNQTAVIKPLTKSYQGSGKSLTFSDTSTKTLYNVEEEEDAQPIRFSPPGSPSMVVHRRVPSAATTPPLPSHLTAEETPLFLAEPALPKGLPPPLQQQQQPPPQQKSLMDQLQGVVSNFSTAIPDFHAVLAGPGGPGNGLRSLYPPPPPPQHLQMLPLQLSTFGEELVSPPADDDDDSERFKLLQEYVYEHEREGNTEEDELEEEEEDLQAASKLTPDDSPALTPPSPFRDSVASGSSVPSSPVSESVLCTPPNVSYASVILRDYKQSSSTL
Procedure, shortened: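 HEK-293 cells transiently expressing human mGluR1 with a Gα15, Gqi9 or GqTOP G protein for calcium read-out; Fluo4-AM loaded. Compound added 10 min, then EC80 glutamate, fluorescence recorded 3 min; concentration–response over 20 concentrations, duplicate, three independent experiments.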

concentration at 1.5 h [2]: 281 ng/g | EC50 ([1]; read-out: EC50): 0.035 µM | concentration at 0.5 h [3]: 408 ng/g | concentration at 1 h [4]: 521 ng/g
Compound: O/N=c1\cc(-c2cc3sccc3cn2)oc2ccc(OCCN3CCOCC3)cc12

EC50 ([1]; read-out: EC50): 0.05 µM | concentration at 0.5 h [3]: 3.4 ng/g | concentration at 1 h [4]: 2.3 ng/g
Compound: O/N=c1\cc(-c2cc3cccn3cn2)oc2ccc(OCCCc3cccnc3)cc12

EC50 ([1]; read-out: EC50): 0.017 µM | concentration at 0.5 h [3]: 20 ng/g | concentration at 1 h [4]: 9.5 ng/g
Compound: O/N=c1\cc(-c2cc3sccc3cn2)oc2ccc(O[C@@H]3CCN(c4ccncn4)C3)cc12

EC50 ([1]; read-out: EC50): 1.71 µM
Compound: CN1CCN(CCOc2ccc3oc(-c4cc5cccn5cn4)c/c(=N\O)c3c2)CC1

EC50 ([1]; read-out: EC50): 1.39 µM
Compound: COc1ccc2oc(-c3cc4ccccc4cn3)c/c(=N\O)c2c1

EC50 ([1]; read-out: EC50): 0.165 µM | concentration at 0.5 h [3]: 2.8 ng/g | concentration at 1 h [4]: 2.9 ng/g
Compound: CN(C)C1CCN(CCOc2ccc3oc(-c4cc5cccn5cn4)c/c(=N\O)c3c2)CC1

EC50 ([1]; read-out: EC50): 0.01 µM | concentration at 0.5 h [3]: 24.1 ng/g | concentration at 1 h [4]: 12.1 ng/g
Compound: CC(=O)N1CCC(Oc2ccc3oc(-c4cc5cccn5cn4)c/c(=N\O)c3c2)CC1

EC50 ([1]; read-out: EC50): 9.84 µM
Compound: CN1CCN(CCOc2ccc3oc(-c4cc5ccccc5cn4)c/c(=N\O)c3c2)CC1

EC50 ([1]; read-out: EC50): 5.26 µM
Compound: CN1CCN(CCCNc2ccc3oc(-c4cc5ccccc5cn4)c/c(=N\O)c3c2)CC1

EC50 ([1]; read-out: EC50): 0.006 µM | concentration at 0.5 h [3]: 10.7 ng/g | concentration at 1 h [4]: 6.5 ng/g
Compound: CC(=O)N1CCC(COc2ccc3oc(-c4cc5sccc5cn4)c/c(=N\O)c3c2)CC1

EC50 ([1]; read-out: EC50): 0.004 µM | concentration at 0.5 h [3]: 33.4 ng/g | concentration at 1 h [4]: 26.7 ng/g
Compound: O/N=c1\cc(-c2cc3sccc3cn2)oc2ccc(OC3CN(c4cccnc4)C3)cc12

solubility thermodynamic [5]: 10600 µM
Compound: Cl.O/N=c1\cc(-c2cc3cccn3cn2)oc2ccc(OCCN3CCOCC3)cc12

EC50 ([1]; read-out: EC50): 0.13 µM
Compound: O/N=c1\cc(-c2cc3ccsc3cn2)oc2ccccc12

concentration at 1.5 h [2]: 194 ng/g | EC50 ([1]; read-out: EC50): 0.09 µM | concentration at 0.5 h [3]: 239 ng/g | concentration at 1 h [4]: 207 ng/g
Compound: O/N=c1\cc(-c2cc3sccc3cn2)oc2ccc(OCCN3CCC(F)(F)CC3)cc12

EC50 ([1]; read-out: EC50): 1.63 µM
Compound: O/N=c1\cc(-c2cc3ccccc3cn2)oc2ccc(OC(F)(F)F)cc12

EC50 ([1]; read-out: EC50): 2.34 µM
Compound: O/N=c1\cc(-c2cc3cccn3cn2)oc2ccc(OCCN3CCCC3)cc12

EC50 ([1]; read-out: EC50): 0.019 µM | concentration at 0.5 h [3]: 77.3 ng/g | concentration at 1 h [4]: 82.5 ng/g
Compound: Cc1cc(CCCOc2ccc3oc(-c4cc5cccn5cn4)c/c(=N\O)c3c2)ccn1

EC50 ([1]; read-out: EC50): 0.06 µM | concentration at 0.5 h [3]: < 1 ng/g | concentration at 1 h [4]: < 1 ng/g
Compound: CN1CCCC12CCN(CCOc1ccc3oc(-c4cc5sccc5cn4)c/c(=N\O)c3c1)CC2

EC50 ([1]; read-out: EC50): 0.053 µM | concentration at 1 h [4]: < 1 ng/g
Compound: O/N=c1\cc(-c2cc3sccc3cn2)oc2ccc(NC3CCN(c4ccncn4)CC3)cc12

EC50 ([1]; read-out: EC50): 0.69 µM
Compound: O/N=c1\cc(-c2cc3ccccc3cn2)oc2ccc(Br)cc12

EC50 ([1]; read-out: EC50): 3.01 µM
Compound: COCCOc1ccc2/c(=N/O)cc(-c3cc4ccccc4cn3)oc2c1

EC50 ([1]; read-out: EC50): 1.16 µM
Compound: COc1ccc2/c(=N/O)cc(-c3cc4ccccc4cn3)oc2c1

EC50 ([1]; read-out: EC50): 0.15 µM
Compound: O/N=c1\cc(-c2cc3cccn3cn2)oc2ccc(OCCN3CCC(F)(F)CC3)cc12

EC50 ([1]; read-out: EC50): 0.053 µM | concentration at 0.5 h [3]: < 1 ng/g | concentration at 1 h [4]: < 1 ng/g
Compound: CC(=O)N1CC(Oc2ccc3oc(-c4cc5sccc5cn4)c/c(=N\O)c3c2)C1

concentration at 1.5 h [2]: 100 ng/g | EC50 ([1]; read-out: EC50): 0.106 µM | concentration at 0.5 h [3]: 157 ng/g | concentration at 1 h [4]: 201 ng/g
Compound: O/N=c1\cc(-c2cc3sccc3cn2)oc2ccc(CCCN3CCC(F)(F)CC3)cc12

EC50 ([1]; read-out: EC50): 0.004 µM | concentration at 0.5 h [3]: 7.4 ng/g | concentration at 1 h [4]: < 1 ng/g
Compound: Cc1ncccc1N1CCC(Cc2ccc3oc(-c4cc5sccc5cn4)c/c(=N\O)c3c2)CC1

EC50 ([1]; read-out: EC50): 0.75 µM
Compound: COCCOc1ccc2oc(-c3cc4ccccc4cn3)c/c(=N\O)c2c1

solubility thermodynamic [5]: 16.3 µM (≈ 5.73 µg/mL) | EC50 ([1]; read-out: EC50): 0.16 µM
Compound: COCCOc1ccc2oc(-c3cc4cccn4cn3)c/c(=N\O)c2c1

EC50 ([1]; read-out: EC50): 1.01 µM
Compound: O/N=c1\cc(-c2cc3ccccc3cn2)oc2ccc(C3CC3)cc12

EC50 ([1]; read-out: EC50): 0.2 µM
Compound: O/N=c1\cc(-c2cc3sccc3cn2)oc2ccccc12

EC50 ([1]; read-out: EC50): 0.98 µM
Compound: Cc1ccc2oc(-c3cc4ccccc4cn3)c/c(=N\O)c2c1

concentration at 1.5 h [2]: 137 ng/g | EC50 ([1]; read-out: EC50): 0.025 µM | concentration at 0.5 h [3]: 275 ng/g | concentration at 1 h [4]: 197 ng/g
Compound: O/N=c1\cc(-c2cc3sccc3cn2)oc2ccc(CCCN3CCC(F)(F)C3)cc12

Second part, the compound before the results:

Compound: Cc1cc(C)n2cnc(-c3c/c(=N\O)c4ccccc4o3)cc12
EC50 ([1]; hek293): Not Active

Compound: Cn1c(-c2c/c(=N\O)c3ccccc3o2)cc2ccccc21
EC50 ([1]; hek293): Not Active

Compound: Cn1ccc2cc(-c3c/c(=N\O)c4ccccc4o3)ncc21
EC50 ([1]; read-out: EC50): 0.86 µM

Compound: O/N=c1\cc(-c2cc3ncccc3cn2)oc2ccccc12
EC50 ([1]; read-out: EC50): 0.24 µM

Compound: O/N=c1\cc(-c2cc3cc[nH]c3cn2)oc2ccccc12
EC50 ([1]; read-out: EC50): 0.05 µM

Compound: CN(C)C(=O)N1CC(Oc2ccc3oc(-c4cc5cccn5cn4)c/c(=N\O)c3c2)C1
EC50 ([1]; read-out: EC50): 0.035 µM | concentration at 0.5 h [3]: 25.5 ng/g | concentration at 1 h [4]: 8.8 ng/g

Compound: O/N=c1\cc(-c2cc3ccccc3cn2)oc2ccccc12
EC50 ([1]; read-out: EC50): 0.31 µM

Compound: O=c1cc(-c2cc3ccccc3cn2)oc2ccccc12
EC50 ([1]; hek293): Not Active

Compound: O/N=c1\cc(-c2cc3ccccc3[nH]2)oc2ccccc12
EC50 ([1]; read-out: EC50): > 30 µM

Compound: O/N=c1\cc(-c2cc3ccccc3cn2)oc2cc(Br)ccc12
EC50 ([1]; read-out: EC50): 1.72 µM

Compound: O/N=c1\cc(-c2cnc3ccccc3n2)oc2ccccc12
EC50 ([1]; hek293): Not Active

Compound: O/N=c1\cc(-c2cc3cccn3cn2)oc2ccccc12
solubility thermodynamic [5]: 0.2 µM (≈ 0.0555 µg/mL) | EC50 ([1]; read-out: EC50): 0.11 µM

Compound: O/N=c1\cc(-c2ccc3ncccc3c2)oc2ccccc12
EC50 ([1]; read-out: EC50): 6.99 µM

Compound: O/N=c1\cc(-c2cc3ccccc3o2)oc2ccccc12
EC50 ([1]; read-out: EC50): > 30 µM

Compound: O/N=c1\cc(-c2cn3cccc3cn2)oc2ccccc12
EC50 ([1]; read-out: EC50): 0.28 µM

Compound: O/N=c1\cc(-c2ccc3ccccc3n2)oc2ccccc12
EC50 ([1]; hek293): Not Active

Compound: O/N=c1\cc(-c2ccn3ccnc3c2)oc2ccccc12
EC50 ([1]; hek293): Not Active

Compound: O/N=c1\cc(-c2cc3ccccc3s2)oc2ccccc12
EC50 ([1]; hek293): Not Active

Compound: O/N=c1\cc(-c2cc3cnccc3cn2)oc2ccccc12
EC50 ([1]; read-out: EC50): 1.27 µM

Compound: O/N=c1\cc(-c2cc3ccccc3cn2)oc2c(Cl)cccc12
EC50 ([1]; hek293): Not Active

Compound: O/N=c1\cc(-c2cnc3ccccc3c2)oc2ccccc12
EC50 ([1]; read-out: EC50): 3.96 µM

Compound: O/N=c1\cc(-c2ccc3ccccc3c2)oc2ccccc12
EC50 ([1]; hek293): Not Active

Compound: CON=c1cc(-c2cc3ccccc3cn2)oc2ccccc12
EC50 ([1]; hek293): Not Active

Compound: O=C(Nc1ccccc1)[C@]12C[C@H]1/C(=N\O)c1ccccc1O2
Activity [6]: Active

Compound: O/N=c1\cc(-c2cc3ccccc3cn2)oc2ccc(C(F)(F)F)cc12
EC50 ([1]; read-out: EC50): 2.47 µM

Compound: Cc1c(-c2cc3ccccc3cn2)oc2ccccc2/c1=N/O
EC50 ([1]; hek293): Not Active

Compound: O/N=c1\cc(/C=C/c2ccccc2)oc2ccccc12
EC50 ([1]; read-out: EC50): 14.2 µM

Compound: O/N=c1\cc(-c2cc3ccccc3cn2)oc2cc(CCc3ccccc3)ccc12
EC50 ([1]; read-out: EC50): 1.74 µM
